A word on the Ki: it is a dissociation constant, usually derived from enzyme kinetics or from competition with a known ligand.

The structures appear in SMILES notation.

For the test, the target named is Nuclear receptor ROR-alpha (Homo sapiens) (UniProt P35398). Briefly: displacement of tritiated 25-hydroxycholesterol from RORa – biochemical, [3H]25-hydroxycholesterol, radioligand competition, GST-RORa LBD, orthogonal assay for RORA inverse agonist project, late-stage follow-up (AID 504906). The note with it: [3H]25-hydroxycholesterol displacement, radioligand binding. The essentials:
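Assay system: purified GST-tagged human RORα ligand-binding domain, residues 304-556, E. coli-expressed. Medium: 50 mM HEPES buffer, pH 7.4, with 0.01% BSA. Also added: [3H]25-hydroxycholesterol radioligand at 3 nM final. Technique: GF/B filter capture of bound radioligand. Evaluation: Ki via mixed-inhibition model regression.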

Sequence of Nuclear receptor ROR-alpha (Homo sapiens) (P35398 whole entry, looked up, the tested form may be a part): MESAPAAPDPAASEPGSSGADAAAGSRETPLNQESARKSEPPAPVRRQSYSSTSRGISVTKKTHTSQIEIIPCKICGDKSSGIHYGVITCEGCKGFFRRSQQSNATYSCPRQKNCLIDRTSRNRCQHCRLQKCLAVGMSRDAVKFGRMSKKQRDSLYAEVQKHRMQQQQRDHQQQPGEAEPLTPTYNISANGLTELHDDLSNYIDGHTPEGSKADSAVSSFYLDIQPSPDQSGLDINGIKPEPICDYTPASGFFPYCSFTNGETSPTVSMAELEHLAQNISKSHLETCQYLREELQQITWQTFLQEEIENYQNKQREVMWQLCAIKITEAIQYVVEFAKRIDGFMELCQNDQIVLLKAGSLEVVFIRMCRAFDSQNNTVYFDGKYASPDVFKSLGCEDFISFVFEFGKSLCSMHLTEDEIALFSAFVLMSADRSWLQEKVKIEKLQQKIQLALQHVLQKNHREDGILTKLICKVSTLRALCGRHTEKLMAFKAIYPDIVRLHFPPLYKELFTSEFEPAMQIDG

`O=S(=O)(Nc1ccc(C(O)(C(F)(F)F)C(F)(F)F)cc1)c1cccs1`: the Ki was 220 nM.

Values taken from PubChem BioAssay AID504906 (The Scripps Research Institute Molecular Screening Center, 2011).
